From ChEMBL document CHEMBL2385032, “Dual-functional abeo-taxane derivatives destabilizing microtubule equilibrium and inhibiting NF-κB activation” (2013)
Calls of active or inactive are those of the source. No cut-off for these calls is given here.

Key:
HCT-116 [1] = assay: Cell cycle arrest in human HCT116 cells assessed as accumulation at G2/M phase after 12 hrs by propidium iodide staining-based FACS analysis; assay type: functional
HEK-293T [2] = assay: Inhibition of TNF-alpha induced NF-kapppaB activation in HEK293T cells incubated 1 hr prior to TNF-alpha addition measured after 18 hrs by luciferase reporter gene assay; assay type: cell-based; conditions: Homo sapiens
Method in brief: (§1)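 HEK 293T cells transiently transfected 12 h with pNFκB-luc and pRL-TK, pretreated 1 h with compound (0.31–2.50 μM) or DMSO, then stimulated with TNF-α 25 ng/mL for 18 h; firefly and Renilla luciferase read by dual-luciferase assay. Data from one of three independent experiments.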

HCT-116 [3] = assay: Induction of apoptosis in human HCT116 cells at 1 uM after 24 hrs by AnnexinV-FITC/PI staining-based flow cytometry; assay type: functional
HCT-116 [4] = assay: Induction of apoptosis in human HCT116 cells at 2 uM after 24 hrs by AnnexinV-FITC/PI staining-based flow cytometry; assay type: functional
RXF 393 = assay: Cytotoxicity against human RXF393 cells; assay type: functional
Method in brief: (§2)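 NCI-60 human tumor cell line screen run by standard NCI protocol: single-dose prescreen at 10 μM, then multi-dose testing of compounds giving over 50% growth inhibition; GI50 = concentration for 50% growth inhibition.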

LOX IMVI = assay: Cytotoxicity against human LOXIMVI cells; assay type: functional
HCT-116 [5] = assay: Cytotoxicity against human HCT116 cells; assay type: functional; method in brief: as §2
HCT-116 [6] = assay: Induction of apoptosis in human HCT116 cells assessed as late apoptotic cells at 1 uM after 24 hrs by AnnexinV-FITC/PI staining-based flow cytometry (reference value: 2.53 %); assay type: functional
HCT-116 [7] = assay: Induction of apoptosis in human HCT116 cells assessed as early apoptotic cells at 2 uM after 24 hrs by AnnexinV-FITC/PI staining-based flow cytometry (reference value: 2.17 %); assay type: functional
Homo sapiens [8] = organism: Homo sapiens; assay: Induction of microtubule depolymerization in human PC3 mitotic cells assessed as abnormal spindles at 5 uM after 24 hrs by DAPI staining-based immunofluorescence microscopic analysis; assay type: cell-based
Method in brief: (§3)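 PC-3 cells grown on chamber slides 36 h, then treated 24 h (test agents 2, 5 or 10 μM; reference agents 200 nM); fixed in 4% paraformaldehyde, permeabilized with 0.5% Triton X-100, stained with anti-α-tubulin monoclonal plus FITC secondary and DAPI for nuclei; spindle and microtubule morphology by fluorescence microscopy.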

HCT-116 [9] = assay: Cell cycle arrest in human HCT116 cells assessed as accumulation at G0/G1 phase at 1 uM after 12 hrs by propidium iodide staining-based FACS analysis (reference value: 54.63 to 55.88 %); assay type: functional
HCT-116 [10] = assay: Cell cycle arrest in human HCT116 cells assessed as accumulation at G0/G1 phase at 2 uM after 12 hrs by propidium iodide staining-based FACS analysis (reference value: 54.63 to 55.88 %); assay type: functional
HCT-116 [11] = assay: Induction of apoptosis in human HCT116 cells assessed as early apoptotic cells at 1 uM after 24 hrs by AnnexinV-FITC/PI staining-based flow cytometry (reference value: 2.17 %); assay type: functional
Homo sapiens [12] = organism: Homo sapiens; assay: Induction of microtubule depolymerization in human PC3 interphase cells at 5 uM after 24 hrs by DAPI staining-based immunofluorescence microscopic analysis; assay type: cell-based; method in brief: as §3
HCT-116 [13] = assay: Cell cycle arrest in human HCT116 cells assessed as accumulation at G2/M phase at 1 uM after 12 hrs by propidium iodide staining-based FACS analysis (reference value: 20.40 to 22.32 %); assay type: functional
HEK-293T [14] = assay: Inhibition of TNF-alpha induced NF-kapppaB activation in HEK293T cells at 0.62 uM incubated 1 hr prior to TNF-alpha addition measured after 18 hrs by luciferase reporter gene assay; assay type: cell-based; conditions: Homo sapiens; method in brief: as §1
HCT-116 [15] = assay: Cell cycle arrest in human HCT116 cells assessed as reduction in G0/G1 phase after 12 hrs by propidium iodide staining-based FACS analysis; assay type: functional
OVCAR-3 = assay: Cytotoxicity against human OVCAR3 cells; assay type: functional; method in brief: as §2
HCT-116 [16] = assay: Induction of apoptosis in human HCT116 cells after 24 hrs by AnnexinV-FITC/PI staining-based flow cytometry; assay type: functional, cell-based
T47D = assay: Cytotoxicity against human T47D cells; assay type: functional; method in brief: as §2
NCI-H322M = assay: Cytotoxicity against human NCI-H322M cells; assay type: functional; method in brief: as §2
HCT-116 [17] = assay: Cell cycle arrest in human HCT116 cells assessed as accumulation at S phase at 1 uM after 12 hrs by propidium iodide staining-based FACS analysis (reference value: 20.48 to 23.62 %); assay type: functional
HCT-116 [18] = assay: Cell cycle arrest in human HCT116 cells assessed as accumulation at S phase at 2 uM after 12 hrs by propidium iodide staining-based FACS analysis (reference value: 20.48 to 23.62 %); assay type: functional
HEK-293T [19] = assay: Inhibition of TNF-alpha induced NF-kapppaB activation in HEK293T cells at 2.50 uM incubated 1 hr prior to TNF-alpha addition measured after 18 hrs by luciferase reporter gene assay; assay type: cell-based; conditions: Homo sapiens; method in brief: as §1
Tubulin (Homo sapiens) = Tubulin (Homo sapiens) (UniProt P68371+Q9H4B7+P0DPH7+P68366+Q13509+Q71U36+P04350+Q3ZCM7+P07437+P68363+Q9BQE3+Q6PEY2+Q13885+Q9BVA1+Q9BUF5); assay: Inhibition of tubulin (unknown origin) polymerization assessed as destabilization of microtubule at 15 uM by fluorescence assay; assay type: protein-complex assay
Method in brief: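 Cell-free tubulin polymerization kit; tubulin mixed with DMSO control, 500 μM CaCl2, 3 μM paclitaxel or test compounds at 15 or 30 μM; polymerization followed kinetically by fluorescence, excitation 340 nm, emission 420 nm, in a temperature-regulated fluorimeter. Three independent experiments in triplicate.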

DU-145 = assay: Cytotoxicity against human DU145 cells; assay type: functional; method in brief: as §2
HEK-293T [20] = assay: Inhibition of TNF-alpha induced NF-kapppaB activation in HEK293T cells at 1.25 uM incubated 1 hr prior to TNF-alpha addition measured after 18 hrs by luciferase reporter gene assay; assay type: cell-based; conditions: Homo sapiens; method in brief: as §1
HCT-116 [21] = assay: Induction of apoptosis in human HCT116 cells assessed as late apoptotic cells at 2 uM after 24 hrs by AnnexinV-FITC/PI staining-based flow cytometry (reference value: 2.53 %); assay type: functional
SNB-19 = assay: Cytotoxicity against human SNB19 cells; assay type: functional; method in brief: as §2

C=C1C(=O)C[C@H](OC(C)=O)[C@@]2(C)[C@@H](OC(C)=O)[C@H](OC(=O)c3ccccc3)C3=C(C)[C@@H](OC(=O)[C@H](O)[C@@H](NC(=O)OC(C)(C)C)c4ccccc4)C[C@@]3(C(C)(C)O)[C@@H](OC(C)=O)[C@H]12
Activity (HCT-116 [1]): Dose-dependent effect
inhibition (HEK-293T [2]): Dose-dependent effect
Activity (HCT-116 [3]): 4.93%
Activity (HCT-116 [4]): 19.87%
GI50 (RXF 393): 1330 nM
GI50 (LOX IMVI): 1700 nM
GI50 (HCT-116 [5]): 1120 nM
Activity (HCT-116 [6]): 5.24%
Activity (HCT-116 [7]): 5.72%
Activity (Homo sapiens [8]): Active
Activity (HCT-116 [9]): 51.25%
Activity (HCT-116 [10]): 50.3%
Activity (HCT-116 [11]): 3.3%
Activity (Homo sapiens [12]): Active
Activity (HCT-116 [13]): 26.14%
inhibition (HEK-293T [14]): 9%
Activity (HCT-116 [15]): Dose-dependent effect
GI50 (OVCAR-3): 1690 nM
Activity (HCT-116 [16]): Dose-dependent effect
GI50 (T47D): 1880 nM
GI50 (NCI-H322M): 18800 nM
Activity (HCT-116 [17]): 20.48%
Activity (HCT-116 [18]): 16.39%
inhibition (HEK-293T [19]): 28%
inhibition (Tubulin (Homo sapiens)): Active
GI50 (DU-145): 1890 nM
inhibition (HEK-293T [20]): 12%
Activity (HCT-116 [21]): 14.64%
GI50 (SNB-19): 27500 nM
